Published values pooled from the literature.
Target: Serine/threonine-protein kinase Chk1 (CHEK1, Homo sapiens, UniProt O14757)
One construct used (O14757 1-476): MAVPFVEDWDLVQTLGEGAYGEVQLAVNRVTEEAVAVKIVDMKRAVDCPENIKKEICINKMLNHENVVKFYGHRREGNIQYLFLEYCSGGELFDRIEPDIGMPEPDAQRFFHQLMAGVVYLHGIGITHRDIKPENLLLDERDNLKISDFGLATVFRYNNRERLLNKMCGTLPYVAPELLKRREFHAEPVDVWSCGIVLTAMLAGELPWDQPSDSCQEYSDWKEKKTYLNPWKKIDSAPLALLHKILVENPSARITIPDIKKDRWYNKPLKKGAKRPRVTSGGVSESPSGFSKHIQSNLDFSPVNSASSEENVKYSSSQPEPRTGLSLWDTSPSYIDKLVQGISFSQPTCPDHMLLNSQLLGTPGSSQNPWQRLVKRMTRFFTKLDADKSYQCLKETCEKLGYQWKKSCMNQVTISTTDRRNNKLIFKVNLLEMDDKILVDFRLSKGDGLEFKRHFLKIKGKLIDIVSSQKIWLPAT

| Structure (SMILES) | observed | action | method | tested at | quantity | value |
| --- | --- | --- | --- | --- | --- | --- |
| N#Cc1ccc(NC(=O)Nc2ccccc2)cc1 | cell-free assay | – | competition with immobilised ligand | 25 µM | remaining binding | 91% |
| COc1ccc2[nH]c3c4[nH]c5ccc(OC)cc5c4c4c(c3c2c1)C(=O)NC4=O | binding | – | – | 1 µM | remaining binding | 12% |
| COc1ccc2oc(-c3ccc4nc(N)oc4c3)c/c(=N\c3ccccc3NC(=O)CCN)c2c1 | binding | – | – | 1 µM | remaining binding | 87% |
| CC#CC(=O)N1CCC[C@H]1c1nc(-c2ccc(C(=O)Nc3ccccn3)cc2)c2c(N)nccn12 | enzyme activity | inhibitor | – | 1 µM | inhibition | 20% |
| C[C@H]1CC[C@H](n2c3cnccc3c3cnc(Nc4ccc5c(n4)CCN(C(=O)CO)C5)nc32)CC1 | cell-free assay | – | – | 1 µM | remaining signal | 93% |
| C1=C/COCc2cc(ccc2OCCN2CCCC2)Nc2nccc(n2)-c2cccc(c2)COC/1 | cell-free assay | – | – | 0.1 µM | remaining signal | 100% |
| CCCCC(=O)Nc1ccc(-c2ccc3ncn(CCC)c(=O)c3c2)cn1 | binding | – | competition with immobilised ligand | 0.5 µM | remaining binding | 86% |
| C=CC(=O)N1CCC[C@@H](n2nc(-c3ccc(Oc4ccccc4)cc3)c3c(N)ncnc32)C1 | enzyme activity | inhibitor | – | 1 µM | inhibition | 10% |
| C#Cc1cnc(Nc2ccnc(CO)c2)nc1Nc1ccccc1S(C)(=O)=NC#N (stereo not drawn) | cell-free assay | – | – | 1 µM | remaining signal | 38% |
